Reference: ChEMBL document CHEMBL4184143 (J Med Chem, 2017)

Experiments:
[1] = tested on: MOLM-13; assay: Growth inhibition of human MOLM13 cells after 4 days by WST-8 assay; assay type: functional, cell-based; conditions: MOLM-13, 96 h
In short: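 MOLM-13 leukemia cells were seeded at 10,000 cells/well and exposed to serially diluted compound for 4 days. Signal was normalized to DMSO controls, and IC50 was fitted by nonlinear regression.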

[2] = tested on: MV4-11; assay: Growth inhibition of human MV4-11 cells after 4 days by WST-8 assay; assay type: functional, cell-based; conditions: MV4-11, 96 h
[3] = biological target: T1, Bromodomain-containing protein 4 (Homo sapiens, UniProt O60885); assay: Inhibition of FAM-labeled ZBA248 binding to recombinant human N-terminal His6-tagged BRD4 bromodomain 1 (44 to 168 residues) expressed in Rosetta2 DE3 cells after 30 mins by Flourescence polarization assay; assay type: biochemical
[4] = biological target: T1, Bromodomain-containing protein 4; assay: Inhibition of FAM-labeled ZBA248 binding to recombinant human N-terminal His6-tagged BRD4 bromodomain 2 (333 to 460 residues) expressed in Rosetta2 DE3 cells after 30 mins by Flourescence polarization assay; assay type: biochemical
[5] = tested on: Mus musculus; assay: Toxicity in SCID mouse implanted with human MV4-11 cells at 50 mg/kg, po qd measured 2 to 3 times weekly during treatment and once weekly post dose; assay type: organism-based; conditions: in vivo
In short: (§1)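 At ~100 mm3, mice were randomized to treatment or vehicle control. Tumors were measured by electronic calipers. Animals were checked daily for signs of toxicity and weighed 2–3 times weekly on treatment, then at least weekly afterwards.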

[6] = tested on: Mus musculus; assay: Toxicity in SCID mouse implanted with human MV-411 cells assessed as weight loss at 50 mg/kg, po qd measured 2 to 3 times weekly during treatment and weekly post dose; assay type: organism-based; conditions: in vivo; in short: as §1
[7] = tested on: MV4-11; assay: Antitumor activity against human MV4-11 cells xenografted in SCID mouse assessed as tumor growth inhibition at 50 mg/kg, po qd measured 2 to 3 times weekly during treatment and once weekly post dose; assay type: functional; conditions: MV4-11, po, read-out: TGI; in short: as §1
[8] = AUC (0 to t) in Sprague-Dawley rat at 25 mg/kg, po by LC/MS method; assay type: ADME, organism-based; conditions: in vivo
In short: (§2)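 Sprague Dawley rats were dosed iv at 5 mg/kg or orally at 25 mg/kg, with compound dissolved in 20% (v/v) PCP/70% (v/v) PBS vehicle. Blood was drawn by catheter at 0, 5, 15, 30 min and 1, 2, 4, 6, 8, 24 h and spun to plasma, which was stored at −80 °C. Plasma drug was quantified by a validated LC–MS/MS method, and parameters were derived noncompartmentally.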

[9] = Half life in human liver microsomes at 1 uM by LC/MS method; assay type: ADME, microsome
[10] = Aqueous solubility of the compound in 5% DMSO/10% cremophor/85% saline; assay type: physicochemical; conditions: buffer
[11] = Cmax in Sprague-Dawley rat at 25 mg/kg, po by LC/MS method; assay type: ADME, organism-based; set-up: dose 25 mg/kg, route oral; conditions: in vivo; in short: as §2
[12] = Half life in CD1 mouse liver microsomes at 1 uM by LC/MS method; assay type: ADME, microsome
[13] = Half life in Sprague-Dawley rat at 25 mg/kg, po by LC/MS method; assay type: ADME, organism-based; conditions: in vivo; in short: as §2
[14] = Half life in Sprague-Dawley rat liver microsomes at 1 uM by LC/MS method; assay type: ADME, microsome
[15] = Drug level in SCID mouse at 25 mg/kg, po after 3 hrs by LC-MS/MS analysis; assay type: ADME, organism-based; conditions: in vivo, read-out: Drug uptake
In short: (§3)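 SCID mice received a single oral dose of 25 mg/kg in 20% (v/v) PCP/70% (v/v) PBS vehicle. Blood was collected and centrifuged to plasma, which was stored at −80 °C. Plasma drug concentration was measured by a validated LC–MS/MS method.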

[16] = Drug level in SCID mouse at 25 mg/kg, po after 1 hr by LC-MS/MS analysis; assay type: ADME, organism-based; conditions: in vivo, read-out: Drug uptake; in short: as §3
[17] = Drug level in SCID mouse at 25 mg/kg, po after 6 hrs by LC-MS/MS analysis; assay type: ADME, organism-based; conditions: in vivo, read-out: Drug uptake; in short: as §3

| Compound | IC50 [1] [nM] | IC50 [2] [nM] | IC50 [3] [nM] | Ki [3] [nM] | IC50 [4] [nM] | Ki [4] [nM] | also measured |
| --- | --- | --- | --- | --- | --- | --- | --- |
| COc1cc2c(cc1-c1c(C)noc1C)[nH]c1nc(C)nc(-c3cc(C(F)(F)F)nc4ccccc34)c12 | 971 | 77 | 393 | 122 | 92.7 | 26.9 |  |
| COc1cc2c(cc1-c1c(C)noc1C)[nH]c1ncnc(-c3c(C)oc4ccccc34)c12 | 380 | 29 | 32.4 | 9.3 | 12.2 | 2.8 |  |
| COc1cc2c(cc1-c1c(C)noc1C)[nH]c1ncnc(-n3nnc4ccccc43)c12 | > 10000 | > 10000 | > 1000 | > 1000 | > 1000 | > 1000 |  |
| COc1cc2c(cc1-c1c(C)noc1C)[nH]c1ncnc(-c3cnoc3)c12 |  |  | 2060 | 655 | 1880 | 641 |  |
| COc1cc2c(cc1-c1c(C)noc1C)[nH]c1ncnc(Cl)c12 |  |  | 1130 | 387 | 1760 | 476 |  |
| COc1cc2c(cc1-c1c(C)noc1C)[nH]c1ncnc(-c3c[nH]c4cnccc34)c12 | 489 | 190 | 11.6 | 7 | 22.7 | 7.1 |  |
| COc1cc2c(cc1-c1c(C)noc1C)[nH]c1ncnc(-c3c(C)n[nH]c3C)c12 | 233 | 99 | 51.7 | 19.7 | 63.5 | 20.2 |  |
| COc1cc2c(cc1-c1c(C)noc1C)[nH]c1nc(C)nc(-c3cccc4cccnc34)c12 |  | 334 | 412 | 129 | 193 | 58.2 |  |
| COc1cc2c(cc1-c1c(C)noc1C)[nH]c1ncnc(-c3c(C)[nH]c4cnccc34)c12 | 127 | 13 | 10.8 | 4.2 | 25.9 | 9.1 |  |
| COc1cc2c(cc1-c1c(C)noc1C)[nH]c1ncnc(-c3cn[nH]c3)c12 |  |  | 393 | 131 | 199 | 57 |  |
| COc1cc2c(cc1-c1c(C)noc1C)[nH]c1ncnc(-c3cc[nH]c3)c12 | 612 | 253 | 165 | 51.9 | 108 | 30.6 |  |
| COc1cc2c(cc1-c1c(C)noc1C)ncc1[nH]c(=O)n([C@H](C)c3ccccn3)c12 |  |  |  |  |  |  | Activity [5]: Non-Toxic; Activity [6]: Non-Toxic; inhibition in vivo at 50 mg/kg [7]: > 80% |
| COc1cc2c(cc1-c1c(C)noc1C)[nH]c1ncnc(-c3c(C)nn(C)c3C)c12 | 193 | 95 | 40.9 | 18.5 | 89.7 | 31.2 |  |
| COc1cc2c(cc1-c1c(C)noc1C)[nH]c1nc(C)nc(-c3cccc4ncccc34)c12 | 76 | 28 | 30.9 | 10.1 | 15.5 | 3.1 |  |
| COc1cc(-c2nc(C)nc3[nH]c4cc(-c5c(C)noc5C)c(OC)cc4c23)c2ccccc2n1 | 243 | 69 | 73.1 | 31.8 | 14.6 | 4.2 |  |
| COc1cc2c(cc1-c1c(C)noc1C)[nH]c1ncnc(-c3nn(C)c4ccccc34)c12 | > 10000 | > 10000 | 147 | 85.1 | 74.9 | 22.5 |  |

| Compound | IC50 [1] [nM] | IC50 [2] [nM] | IC50 [3] [nM] | Ki [3] [nM] | IC50 [4] [nM] | Ki [4] [nM] | also measured |
| --- | --- | --- | --- | --- | --- | --- | --- |
| COc1cc2c(cc1-c1c(C)noc1C)[nH]c1ncnc(-c3c(C)[nH]c4ccccc34)c12 | 65 | 6.6 | 5 | 0.7 | 1.1 | < 0.5 | AUC(0-t) [8]: 13400 ng·h/mL; t1/2 [9]: 0.13 h; solubility [10]: Insoluble; Cmax [11]: 1400 ng/mL; t1/2 [12]: 0.067 h; half-life [13]: 1.7 h; t1/2 [14]: > 1 h |
| COc1cc2c(cc1-c1c(C)noc1C)[nH]c1ncnc(-n3ccnc3)c12 | 9270 | 1060 | 1460 | 456 | 1140 | 335 |  |
| COc1cc2c(cc1-c1c(C)noc1C)[nH]c1ncnc(N[C@H](C)c3ccccn3)c12 |  |  | 39.2 | 12 | 26.4 | 10.4 |  |
| COc1cc2c(cc1-c1c(C)noc1C)[nH]c1nc(C)nc(-c3cnc4ccccc4c3)c12 | 716 | 423 | 397 | 136 | 128 | 42.6 |  |
| COc1cc2c(cc1-c1c(C)noc1C)[nH]c1nc(C)nc(-c3cc(C)nc4ccccc34)c12 | 69 | 17 | 19.7 | 5.7 | 5.2 | 1.6 | t1/2 [9]: > 1 h; t1/2 [12]: > 1 h; t1/2 [14]: > 1 h |
| COc1cc2c(cc1-c1c(C)noc1C)[nH]c1ncnc(-n3cnc4ccccc43)c12 | 262 | 15 | 29.4 | 9.9 | 9.4 | 2.8 |  |
| COc1cc2c(cc1-c1c(C)noc1C)[nH]c1nc(C)nc(-c3cncc4ccccc34)c12 | 124 | 47 | 35.6 | 9.5 | 12.7 | 3.8 |  |
| COc1cc2c(cc1-c1c(C)noc1C)[nH]c1ncnc(-c3cnn4ccccc34)c12 | 139 | 13 | 48.7 | 28 | 26.5 | 6.5 |  |
| COc1cc2c(cc1-c1c(C)noc1C)[nH]c1ncnc(-c3c[nH]c4ccccc34)c12 | 205 | 57 | 20.3 | 4.9 | 5.5 | 1.1 |  |
| COc1cc2c(cc1-c1c(C)noc1C)[nH]c1nc(C)nc(-c3cccc4ccncc34)c12 | 1140 | > 1000 | 316 | 78.6 | 167 | 52.3 |  |
| COc1cc2c(cc1-c1c(C)noc1C)[nH]c1ncnc(-c3c(C)noc3C)c12 | 709 | 182 | 102 | 41.2 | 164 | 68.7 |  |
| COc1cc2c(cc1-c1c(C)noc1C)[nH]c1ncnc(-c3c(C4CC4)n[nH]c3C)c12 | 36 | 6 | 24.1 | 7 | 11.7 | 2.7 | concentration at 3 h [15]: 872 ng/mL; concentration at 1 h [16]: 2200 ng/mL; concentration at 6 h [17]: 72 ng/mL |
| COc1cc2c(cc1-c1c(C)noc1C)[nH]c1nc(C)nc(-c3cccc4cnccc34)c12 | 656 | 295 | 451 | 139 | 436 | 146 |  |
| COc1cc2c(cc1-c1c(C)noc1C)[nH]c1nc(C)nc(-c3c(C)[nH]c4ccccc34)c12 | 20 | 2 | 6.1 | 0.8 | 1.9 | < 0.5 | t1/2 [9]: 0.15 h; t1/2 [12]: > 1 h; t1/2 [14]: > 1 h |
| COc1cc2c(cc1-c1c(C)noc1C)[nH]c1ncnc(-c3ccoc3)c12 | > 10000 | 2860 | 155 | 44.3 | 180 | 56.4 |  |
